Source: ChEMBL document CHEMBL1153469, “Antimicrobial and immunomodulatory properties of prenylated xanthones from twigs of Garcinia staudtii” (Bioorg Med Chem, 2009)
In brackets after ≈: the same amount, converted by molar mass.

Tests used:
PBMC [1] = assay: cells; settings: Homo sapiens
[2] = Cytotoxicity against MDBK cells at 50 ug/mL after 72 hrs by MTT assay; format: cell-based, Bos taurus; settings: cattle
In short: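 MDBK adherent cells at 2 × 10^5 cells/mL were exposed to serial compound dilutions (0.195–50 µg/mL), with viability examined after 72 h. MTT (2 mg/mL) was added for 2–3 h at 37 °C. Cells were washed with PBS and the formazan dissolved in DMSO, with 15 min agitation at 37 °C. Absorbance was read at 540 nm, and viability was taken as the OD ratio to control.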

PBMC [3] = assay: Immunomodulatory activity in human PBMC assessed as inhibition of phytohemagglutinin-induced T-cell proliferation at 12.5 ug/mL after 72 hrs by [3H]thymidine incorporation assay; format: functional
In short: (§1)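 PBMCs were isolated from heparinized venous blood of a healthy adult donor by Ficoll–Hypaque gradient. Cells at 5 × 10^5 cells/mL were stimulated with PHA 5 µg/mL, with compounds at 3.1–100 µg/mL final, in triplicate. Incubation was 72 h at 37 °C in 5% CO2, then a 0.5 µCi/well [3H]thymidine pulse for 18 h further. Incorporation was counted by liquid scintillation as mean CPM.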

[4] = Cytotoxicity against MNC at 3.1 to 50 ug/mL
PBMC [5] = assay: Immunomodulatory activity in human PBMC assessed as inhibition of phytohemagglutinin-stimulated IL4 release at 1 ug/mL after 18 hrs; format: functional
In short: (§2)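 Donor PBMCs were Ficoll-isolated and cultured in RPMI-1640 with 10% AB human serum, at 10^5 cells/well, with or without PHA 1.25 µg/mL. Compounds were tested at 16, 4, 1 and 0.5 µg/mL for 18 h at 37 °C in 5% CO2. Supernatants were cleared by 1000g centrifugation at 4 °C. IL-2, IL-4 and IFN-γ were measured by ELISA kit.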

PBMC [6] = assay: Immunomodulatory activity in human PBMC assessed as phytohemagglutinin-stimulated IFN-gamma release at 0.5 to 16 ug/mL after 18 hrs by ELISA; format: functional
In short: as §2

PBMC [7] = assay: Immunomodulatory activity in human PBMC assessed as inhibition of phytohemagglutinin-stimulated IL4 release after 18 hrs by ELISA; format: functional, cell-based
In short: as §2

[8] = Cytotoxicity against polymorphoneutrophils at 3.1 to 50 ug/mL; format: cell-based; settings: neutrophil
[9] = Immunomodulatory activity in MNC assessed as suppression of phagocytosis activity after 30 mins by luminol-enhanced chemiluminescence assay; format: functional
In short: (§3)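 Luminol-enhanced chemiluminescence was run on neutrophils (1 × 10^7) or monocytes (1 × 10^6) in HBSS with Ca/Mg. Cells were preincubated 30 min with compound (3.1–50 µg/mL), then zymosan (20 mg/mL stock) and luminol (7 × 10^-5 M stock) were added, to 0.2 mL final. HBSS alone served as control. Fifty luminometer scans were taken at 30 s intervals, with readings expressed relative to untreated control.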

PBMC [10] = assay: Immunomodulatory activity in human PBMC assessed as inhibition of phytohemagglutinin-stimulated IFN-gamma release after 18 hrs by ELISA; format: functional, cell-based
In short: as §2

Neutrophil [11] = assay: Immunomodulatory activity in polymorphoneutrophils assessed as suppression of phagocytosis activity at 3.1 ug/mL after 30 mins by luminol-enhanced chemiluminescence assay
Neutrophil [12] = assay: Immunomodulatory activity in polymorphoneutrophils assessed as suppression of phagocytosis activity 30 mins by luminol-enhanced chemiluminescence assay; format: functional, cell-based
In short: as §3

PBMC [13] = assay: Immunomodulatory activity in human PBMC assessed as inhibition of phytohemagglutinin-stimulated IL2 release at 0.5 ug/mL after 18 hrs by ELISA; format: functional
In short: as §2

PBMC [14] = assay: Immunomodulatory activity in human PBMC assessed as phytohemagglutinin-stimulated IL2 release at 0.5 to 16 ug/mL after 18 hrs by ELISA; format: functional
In short: as §2

PBMC [15] = assay: Immunomodulatory activity in human PBMC assessed as inhibition of phytohemagglutinin-stimulated IFN-gamma release at 0.5 ug/mL after 18 hrs by ELISA; format: functional
In short: as §2

[16] = Immunomodulatory activity in MNC assessed as suppression of phagocytosis activity at 3.1 ug/mL after 30 mins by luminol-enhanced chemiluminescence assay
PBMC [17] = assay: Immunomodulatory activity in human PBMC assessed as phytohemagglutinin-stimulated IL4 release at 0.5 to 16 ug/mL after 18 hrs by ELISA; format: functional
In short: as §2

Neutrophil [18] = assay: Immunomodulatory activity in polymorphoneutrophils assessed as inhibition of fMLP-induced cellular chemotaxis at 2.5 to 25 ug/mL after 1 hr using hematoxylin staining by light microscopy; format: functional
In short: (§4)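 PMN chemotaxis was measured in a modified Boyden chamber. fMLP (10^-8 M) was placed in the lower well, separated by a cellulose filter (2 µm pores). 5 × 10^4 cells in HBSS with Ca/Mg went in the upper well, with compounds at 2.5, 5 or 25 µg/mL, in duplicate. The DMSO:HBSS (1:1) buffer served as control. After 60 min at 37 °C in CO2, cells in the filter were hematoxylin-stained and migration distance was measured in five random fields.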

PBMC [19] = assay: Immunomodulatory activity in human PBMC assessed as inhibition of phytohemagglutinin-stimulated IL2 release after 18 hrs by ELISA; format: functional, cell-based
In short: as §2

Neutrophil [20] = assay: Immunomodulatory activity in polymorphoneutrophils assessed as inhibition of fMLP-induced cellular chemotaxis at 5 ug/mL pre-incubated 1 hr before fMLP challenge measured after 1 hr using hematoxylin staining by light microscopy; format: functional
In short: as §4

Neutrophil [21] = assay: Immunomodulatory activity in polymorphoneutrophils assessed as inhibition of fMLP-induced cellular chemotaxis at 2.5 ug/mL pre-incubated 1 hr before fMLP challenge measured after 1 hr using hematoxylin staining by light microscopy; format: functional
In short: as §4

Neutrophil [22] = assay: Immunomodulatory activity in polymorphoneutrophils assessed as inhibition of fMLP-induced cellular chemotaxis at 25 ug/mL after 1 hr using hematoxylin staining by light microscopy; format: functional
In short: as §4

PBMC [23] = assay: Immunomodulatory activity in human PBMC assessed as inhibition of phytohemagglutinin-induced T-cell proliferation at 6.125 ug/mL after 72 hrs by [3H]thymidine incorporation assay; format: functional
In short: as §1

[24] = Immunomodulatory activity in MNC assessed as stimulation of reactive oxygen species release at 3.1 ug/mL after 30 mins by luminol-enhanced chemiluminescence assay; format: functional
In short: as §3

[25] = Immunomodulatory activity in MNC assessed as inhibition of reactive oxygen species release at 50 ug/mL after 30 mins by luminol-enhanced chemiluminescence assay; format: functional; design: scale not given: the % may be the effect or the level left
In short: as §3

PBMC [26] = assay: Immunomodulatory activity in human PBMC assessed as inhibition of phytohemagglutinin-induced T-cell proliferation at 3.1 ug/mL after 72 hrs by [3H]thymidine incorporation assay; format: functional
In short: as §1

[27] = Immunomodulatory activity in MNC assessed as inhibition of reactive oxygen species release at 25 ug/mL after 30 mins by luminol-enhanced chemiluminescence assay; format: functional; design: scale not given: the % may be the effect or the level left
In short: as §3

| Compound | IC50 (PBMC [1]) | Activity [2] | inhibition at 12.5 µg/mL (PBMC [3]) | Activity [4] | Activity (PBMC [6]) | inhibition (PBMC [7]) | Activity [8] | Activity [9] | inhibition (PBMC [10]) | Activity (Neutrophil [12]) | Activity (PBMC [14]) | Activity (PBMC [17]) | inhibition (INH) (Neutrophil [18]) | inhibition (PBMC [19]) | also measured |
| --- | --- | --- | --- | --- | --- | --- | --- | --- | --- | --- | --- | --- | --- | --- | --- |
| CC(C)=CCc1c(O)c(CC=C(C)C)c2oc3c(O)cc(O)cc3c(=O)c2c1O [STAUDTIIXANTHONE A] | 6.2 µg/mL (≈ 15.6 µM) | Non-toxic | 94.3% | Non-toxic | 4033.7 pg/mL | Dose-dependent effect | Non-toxic | Dose-dependent effect | Dose-dependent effect | Dose-dependent effect | 528.5 pg/mL | 120.5 pg/mL | 27% | Dose-dependent effect | inhibition at 1 µg/mL (PBMC [5]): 88.1%; Activity (Neutrophil [11]): 73%; inhibition at 0.5 µg/mL (PBMC [13]): 68.2%; inhibition at 0.5 µg/mL (PBMC [15]): 62.5%; Activity [16]: 73% |
| CC(C)=CCc1c2c(c(O)c3c(=O)c4cc(O)cc(O)c4oc13)C=CC(C)(C)O2 [STAUDTIIXANTHONE B] | 6.4 µg/mL (≈ 16.2 µM) | Non-toxic | 97.1% | Non-toxic | 4033.7 pg/mL | Dose-dependent effect | Non-toxic | Dose-dependent effect | Dose-dependent effect | Dose-dependent effect | 528.5 pg/mL | 120.5 pg/mL | 27% | Dose-dependent effect |  |
| CC(C)=CCc1c2c(c3oc4c(O)cc(O)cc4c(=O)c3c1O)C=CC(C)(C)O2 [STAUDTIIXANTHONE C] | 12.7 µg/mL (≈ 32.2 µM) | Non-toxic |  | Non-toxic | 4033.7 pg/mL | Dose-dependent effect | Non-toxic | Dose-dependent effect | Dose-dependent effect | Dose-dependent effect | 528.5 pg/mL | 120.5 pg/mL | 27% | Dose-dependent effect | inhibition at 5 µg/mL (Neutrophil [20]): 42.2%; inhibition at 2.5 µg/mL (Neutrophil [21]): 36.4%; inhibition at 25 µg/mL (Neutrophil [22]): 46% |
| COc1cc2oc3c4c(cc(O)c3c(=O)c2c2c1OC(C)(C)CC2)OC(C)(C)CC4 [STAUDTIIXANTHONE D] | 3.7 µg/mL (≈ 9.01 µM) | Non-toxic |  | Non-toxic | 4033.7 pg/mL |  | Non-toxic | Dose-dependent effect |  | Dose-dependent effect | 528.5 pg/mL | 120.5 pg/mL | 27% |  | inhibition at 6.125 µg/mL (PBMC [23]): 70.4%; Activity [24]: 24%; Activity [25]: 70%; inhibition at 3.1 µg/mL (PBMC [26]): 44.9%; Activity [27]: 59% |
